Molecules are shown by their SMILES. ≈ marks a conversion by molar mass, not a printed value. Calls of active or inactive are those of the source. The rule behind the calls is not given here. Where only a bound is given, the exact number is not on record here.

For one experiment, the system named is Meloidogyne incognita. The experiment is described as follows: Nematotoxic activity against freshly hatched Meloidogyne incognita J2 (root-knot nematode) isolated from tomato roots assessed as induction of nematode paralysis measured 24 hr after immersion in compound test solutions. It counts as functional, organism-based. The method, boiled down: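 Freshly hatched (24 h) J2 extracted from tomato roots; 25 J2 per well in 96-well plates, kept in the dark at 28 °C. Motile or paralyzed J2 were scored under an inverted microscope at 40×. Paralysis was corrected for the water control (Schneider-Orelli). EC50 was fitted by log-logistic regression on the mean of five replicates; experiments were run twice.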
One may read the EC50 as the concentration at which the effect is half-maximal. Turning to `Oc1cc(O)c2c(c1)O[C@@H](c1ccc(O)c(O)c1)[C@@H](O)C2` [(+)-EPICATECHIN], the EC50 is > 1000 µg/mL.
The same measure, in the same setting: the same measure for `O=C(O)c1ccccc1` [BENZOIC ACID]: 501 µg/mL (≈ 4.1 mM); for `O=C(O)c1ccc2ccccc2c1` [BETA-NAPHTOIC ACID]: > 1000 µg/mL.
Turning to `O=C(O)/C=C/c1ccc(O)c(O)c1` [CAFFEIC ACID], the 50% effective concentration (EC50) is > 1000 µg/mL.
As to `Oc1cc(O)c2c(c1)OC(c1ccc(O)c(O)c1)C(O)C2` (stereo not given) [CATECHIN], the 50% effective concentration (EC50) was > 1000 µg/mL.
With `O=C(/C=C/c1ccc(O)c(O)c1)O[C@@H]1C[C@](O)(C(=O)O)C[C@@H](O)[C@H]1O` [CHLOROGENIC ACID], the EC50 was > 1000 µg/mL.
Turning to `O=C(O)/C=C/c1ccc(O)cc1` [COUMARIC ACID], the EC50 turned out to be 840 µg/mL (≈ 5.12 mM).
Same read-out and setting: in the case of `COc1cc(/C=C/C(=O)O)ccc1O` [FERULATE] it was > 1000 µg/mL; in that of `O=C(O)c1cc(O)c(O)c(O)c1` [GALLIC ACID], > 1000 µg/mL.
As to `O=C(O)CC(O)C(=O)O` (stereo not given) [MALIC ACID], the concentration for a half-maximal effect (EC50) is > 1000 µg/mL.
Consider `O=C(O)c1cccnc1` [NIACIN], for which the concentration giving a half-maximal response (EC50) was 1730 µg/mL (≈ 14.1 mM).
Turning to `O=C(O)c1ccc(O)cc1` [PARABEN], the EC50 worked out at 871 µg/mL (≈ 6.31 mM).
As for `O=C(O)c1ccc(O)c(O)c1` [PROTOCATECHUIC ACID], the EC50 is > 1000 µg/mL.
On to `C[C@@H]1O[C@@H](OC[C@H]2O[C@@H](Oc3c(-c4ccc(O)c(O)c4)oc4cc(O)cc(O)c4c3=O)[C@H](O)[C@@H](O)[C@@H]2O)[C@H](O)[C@H](O)[C@H]1O` [RUTIN], for which the concentration for a half-maximal effect (EC50) is > 1000 µg/mL.
For the compound `O=C(O)c1ccccc1O` [SALICYLIC ACID], the EC50 stood at 379 µg/mL (≈ 2.74 mM).
As for `COc1cc(C(=O)O)ccc1O` [VANILLIC ACID], the concentration giving a half-maximal response (EC50) was > 1000 µg/mL.

Another experiment deals with Meloidogyne incognita. Briefly: Nematotoxic activity against Meloidogyne incognita (root-knot nematode). The format is functional, organism-based. The method, boiled down: (§1)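 Freshly hatched J2 (24 h old), extracted from tomato roots, were exposed to test solutions at 25 J2 per well. Plates were kept in the dark at 28 °C with water and solvent-carrier controls. Nematodes were scored under an inverted microscope (40×) as motile or paralyzed. Paralysis was corrected for the water control by the Schneider-Orelli formula. EC50 came from log-logistic regression. Experiments were run twice.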
In turn, `Cc1ccc(C=O)o1` [5-METHYLFURFURAL] registered a half-maximal effective concentration (EC50) of 45.7 µg/mL (≈ 0.415 mM).
`O=Cc1ccc(CO)o1` [AES-103] returned an EC50 of 8.5 µg/mL (≈ 0.0674 mM).
Compound `O=Cc1ccco1` [FURFURAL] came in with a concentration for a half-maximal effect (EC50) of 41.1 µg/mL (≈ 0.428 mM).
`CCCCCC(=O)O` [HEXANOATE] showed an EC50 of 38.3 µg/mL (≈ 0.33 mM).
With `CCCCCCCCCCCCCCCC(=O)O` [PALMITIC ACID], a half-maximal effect (EC50) was put at 38.3 µg/mL (≈ 0.149 mM).
A word on the LC50: it is the concentration that kills 50% of the test population. `O=C(O)c1ccccc1O` [SALICYLIC ACID] gave a 50% lethal concentration (LC50) of 46 µg/mL (≈ 0.333 mM).

A further experiment relates to Meloidogyne incognita. Briefly: Nematotoxic activity against freshly hatched Meloidogyne incognita J2 (root-knot nematode) isolated from tomato roots assessed as induction of microscopic damages in nematode body measured 24 hr after immersion in compound test solutions. The format is functional, organism-based.
With `O=Cc1ccco1` [FURFURAL], the outcome was Active.

The subject of the next experiment is Meloidogyne incognita. The experiment is described as follows: Nematotoxic activity against freshly hatched Meloidogyne incognita J2 (root-knot nematode) isolated from tomato roots assessed as induction of nematode paralysis at 1000 ug/mL measured 24 hr after immersion in compound test solutions. The format is functional, organism-based. In a few lines: as §1
Turning to `O=C(O)/C=C/c1ccc(O)c(O)c1` [CAFFEIC ACID], the outcome was inactive.
Turning to `O=C(O)c1ccccc1O` [SALICYLIC ACID], the outcome was Active.

The record behind these values is ChEMBL document CHEMBL3046303, “Nematotoxic phenolic compounds from Melia azedarach against Meloidogyne incognita” (J Agric Food Chem, 2012).
